# Assay results pooled from the literature.
# Target: Ephrin type-A receptor 4 (EPHA4, Homo sapiens, UniProt P54764)
Structure (SMILES),observed,mode,method,tested at,quantity,result
CCC(=O)N[C@@H]1CC[C@H](C(=O)N(C)c2ccc(-c3nc4ccccc4o3)cc2)C1,cell-free assay,,competition with immobilised ligand,1 µM,remaining binding,100%
COc1cc(Cl)c(C(=O)N[C@@H](CN[C@H]2CC[C@@H](N)CC2)Cc2ccc(C#N)cc2)cc1-c1ccc(CN[C@H](C)c2ccc(C)cc2)o1,enzyme activity,inhibitor,,1 µM,remaining activity,99%
Nc1c(C(=O)NCc2ccc(C(=O)NCCCC3CCCCC3)cc2)cnn1-c1ccccc1,cell-free assay,,competition with immobilised ligand,0.1 µM,remaining binding,100%
COc1cc2ncnc(Nc3ccc(Oc4ccccc4)cc3C)c2cc1OC,enzyme activity,inhibitor,,1 µM,inhibition,10%
Cc1noc([C@H]2C[C@@H](c3ccc(C(F)(F)F)cc3)CN(C(=O)N3CCS(=O)(=O)C3)C2)n1,cell-free assay,,competition with immobilised ligand,1 µM,remaining binding,100%
Cc1sc(C(=O)NC2COC2)cc1-n1cc(NC(=O)Nc2c(F)cccc2Cl)cn1,enzyme activity,inhibitor,,10 µM,remaining activity,116%
Cc1cnc(NC2CCOCC2)nc1-n1cnc(C(=O)NC(CN)c2cc(F)cc(Cl)c2)c1 (centres unmarked),enzyme activity,inhibitor,radiometric,1 µM,remaining activity,104%
O=C1NC(=O)c2cc(Nc3ccc(F)cc3)c(Nc3ccc(F)cc3)cc21,cell-free assay,,,0.5 µM,remaining signal,94%
Cc1ccc(Nc2nccc(N(C)c3ccc4c(C)n(C)nc4c3)n2)cc1S(N)(=O)=O,enzyme activity,inhibitor,,0.3 µM,inhibition,3%
CC(C)(C)c1nc(-c2cccc(NS(=O)(=O)c3c(F)cccc3F)c2F)c(-c2ccnc(N)n2)s1,enzyme activity,inhibitor,radiometric,1 µM,remaining activity,97%
Cn1c(=O)n(-c2ccc(C(C)(C)C#N)cc2)c2c3cc(-c4cnc5ccccc5c4)ccc3ncc21,enzyme activity,inhibitor,,10 µM,remaining activity,105%
N#CC1(c2ccccn2)CCN(Cc2cc(C(=O)N3CCCC3)c(=O)n3ccccc23)CC1,cell-free assay,,competition with immobilised ligand,1 µM,remaining binding,89%
COc1cc(Nc2cnc(C#N)c(O[C@H](C)CN(C)C)n2)ncc1-c1cnn(C)c1,enzyme activity,inhibitor,radiometric,10 µM,remaining activity,41%
CNC(=O)c1cc(Oc2ccc(NC(=O)Nc3ccc(Cl)c(C(F)(F)F)c3)cc2)ccn1,enzyme activity,inhibitor,,0.3 µM,inhibition,7%
Cc1ccc(NC(=O)c2ccc(C)c(C(F)(F)F)c2)cc1C#Cc1nn(C2CCC(O)CC2)c2ncnc(N)c12 (centres unmarked),cell-free assay,,,10 µM,remaining signal,-2%
FC(F)c1nc2ccccc2n1-c1nc(N2CCOCC2)nc(N2CCOCC2)n1,enzyme activity,inhibitor,,10 µM,remaining activity,87%
Nc1ncnc2occ(-c3ccc(NC(=O)Nc4cc(C(F)(F)F)ccc4F)cc3)c12,cell-free assay,,,20 µM,remaining signal,0%
CS(=O)(=O)N1CCCC(NC(=O)[C@H](CCC2CCCCC2)NC(=O)c2ccc(CNc3ncnc4c3nnn4-c3ccccc3)cc2)C1 (some centres unmarked),cell-free assay,,competition with immobilised ligand,0.1 µM,remaining binding,76%
CCCS(=O)(=O)Nc1ccc(F)c(C(=O)c2c[nH]c3ncc(-c4ccc(Cl)cc4)cc23)c1F,enzyme activity,inhibitor,,1 µM,inhibition,< 10%
CCN(CC)c1ccc(C2=NNC(=O)CC2C)cc1[N+](=O)[O-] (centres unmarked),enzyme activity,inhibitor,,10 µM,remaining activity,85%
Cn1nc(C(F)(F)F)cc1-c1cnc(N2CCc3cc(S(=O)(=O)Nc4c(F)cc(Cl)cc4F)cc(N4CCCC4=O)c32)nc1,cell-free assay,,competition with immobilised ligand,1 µM,remaining binding,97%
CNC(=O)c1cc2c(Oc3ccc(NC(=O)C4(C(=O)Nc5ccc(F)cc5)CC4)cc3)ccnc2cc1OC,enzyme activity,inhibitor,radiometric,1 µM,inhibition,83%
CS(=O)(=O)N1CCCC(NC(=O)[C@H](CCC2CCCCC2)NC(=O)c2ccc(CNC(=O)c3cnc4ccccn34)cc2)C1 (some centres unmarked),cell-free assay,,competition with immobilised ligand,0.1 µM,remaining binding,98%
CCN(CC)CCNC(=O)c1c(C)[nH]c(/C=C2\C(=O)Nc3ccc(F)cc32)c1C,enzyme activity,inhibitor,,0.3 µM,inhibition,1%
CCCCN(CCCC)C(=O)CN1C[C@@H](c2cc(OC)c3c(c2)OCO3)[C@H](C(=O)O)[C@H]1CC(C)(C)CCC,cell-free assay,,competition with immobilised ligand,1 µM,remaining binding,95.7%
O=C(Nc1cnn(-c2csc(C(=O)NC3COC3)c2)c1)Nc1c(F)cccc1Cl,enzyme activity,inhibitor,,5 µM,remaining activity,89.1%
